ChEMBL document CHEMBL1649165, “Activity profile in vitro of micafungin against Spanish clinical isolates of common and emerging species of yeasts and molds” (2009)
In brackets after ≈: the same amount, converted by molar mass.

Assays:
Type in all cases: functional
[1] = system: Fusarium solani; test: Antimicrobial activity against Fusarium solani by broth microdilution method
Procedure, shortened: (§1)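 Filamentous fungus clinical isolates tested by the AFST-EUCAST reference broth microdilution method for moulds. For echinocandins, the endpoint was the minimum effective concentration: the lowest drug concentration giving aberrant hyphal growth, read with an inverted microscope.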

[2] = system: Mucor; test: Antimicrobial activity against Mucor spp.by broth microdilution method; procedure, shortened: as §1
[3] = system: Clavispora lusitaniae; test: Antimicrobial activity against Candida lusitaniae by broth microdilution method
Procedure, shortened: (§2)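 Clinical isolates from human patients, tested by broth microdilution using the AFST-EUCAST reference procedure for fermentative yeasts. The MIC was read per that reference method.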

[4] = system: Trichosporon asahii; test: Antimicrobial activity against Trichosporon asahii by broth microdilution method
Procedure, shortened: (§3)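 Nonfermentative yeast clinical isolates (Rhodotorula, Trichosporon) tested by broth microdilution. The EUCAST yeast recommendations were followed strictly, with one minor modification to improve growth. MIC was read as the endpoint.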

[5] = system: Cunninghamella bertholletiae; test: Antimicrobial activity against Cunninghamella bertholletiae by broth microdilution method
Procedure, shortened: (§4)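 Clinical mould isolates, tested by broth microdilution using the AFST-EUCAST reference method for filamentous fungi. For echinocandins, the endpoint was the minimum effective concentration: the lowest drug concentration giving aberrant hyphal growth, read with an inverted microscope.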

[6] = system: Paecilomyces variotii; test: Antimicrobial activity against Paecilomyces variotii by broth microdilution method; procedure, shortened: as §1
[7] = system: Aspergillus flavus; test: Antimicrobial activity against Aspergillus flavus by broth microdilution method; procedure, shortened: as §4
[8] = system: Scedosporium apiospermum; test: Antimicrobial activity against Scedosporium apiospermum by broth microdilution method; procedure, shortened: as §1
[9] = system: Beauveria bassiana; test: Antimicrobial activity against Beauveria bassiana by broth microdilution method; procedure, shortened: as §4
[10] = system: Debaryomyces hansenii; test: Antimicrobial activity against Candida famata by broth microdilution method; procedure, shortened: as §2
[11] = Antimicrobial activity against Hormographiella aspergillata by broth microdilution method; details: Coprinopsis cinerea; procedure, shortened: as §1
[12] = system: Lichtheimia corymbifera; test: Antimicrobial activity against Mycocladus corymbiferus by broth microdilution method; procedure, shortened: as §1
[13] = system: [Candida] inconspicua; test: Antimicrobial activity against Candida inconspicua by broth microdilution method; details: Pichia inconspicua; procedure, shortened: as §2
[14] = system: Pichia kudriavzevii; test: Antimicrobial activity against Candida krusei by broth microdilution method; procedure, shortened: as §2
[15] = system: Aureobasidium pullulans; test: Antimicrobial activity against Aureobasidium pullulans by broth microdilution method
[16] = system: Coprinellus domesticus; test: Antimicrobial activity against Hormographiella verticillata by broth microdilution method; procedure, shortened: as §1
[17] = system: Naganishia albida; test: Antimicrobial activity against Cryptococcus albidus by broth microdilution method
Procedure, shortened: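 Clinical isolates of nonfermentative yeasts, tested by broth microdilution following EUCAST recommendations. The only change from that method was a minor modification to improve growth.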

[18] = system: Lomentospora prolificans; test: Antimicrobial activity against Scedosporium prolificans by broth microdilution method; procedure, shortened: as §1
[19] = system: [Candida] intermedia; test: Antimicrobial activity against Candida intermedia by broth microdilution method; details: Sungouiella intermedia; procedure, shortened: as §2
[20] = system: Cladosporium; test: Antimicrobial activity against Cladosporium spp. by broth microdilution method; procedure, shortened: as §4
[21] = system: Nakaseomyces glabratus; test: Antimicrobial activity against Candida glabrata by broth microdilution method; procedure, shortened: as §2
[22] = system: Kluyveromyces marxianus; test: Antimicrobial activity against Candida kefyr by broth microdilution method; procedure, shortened: as §2
[23] = system: Yarrowia lipolytica; test: Antimicrobial activity against Yarrowia lipolytica by broth microdilution method
[24] = system: Candida albicans; test: Antimicrobial activity against Candida albicans by broth microdilution method; procedure, shortened: as §2
[25] = system: Lecythophora hoffmannii; test: Antimicrobial activity against Lecythophora hoffmannii by broth microdilution method; details: Coniochaeta hoffmannii; procedure, shortened: as §1
[26] = system: Hortaea werneckii; test: Antimicrobial activity against Hortaea werneckii by broth microdilution method
[27] = system: Fusarium equiseti; test: Antimicrobial activity against Fusarium equiseti by broth microdilution method; procedure, shortened: as §4
[28] = system: Rhodotorula glutinis; test: Antimicrobial activity against Rhodotorula glutinis by broth microdilution method; procedure, shortened: as §3
[29] = system: Candida tropicalis; test: Antimicrobial activity against Candida tropicalis by broth microdilution method; procedure, shortened: as §2
[30] = system: Kazachstania pintolopesii; test: Antimicrobial activity against Candida pintolopesii by broth microdilution method; details: Arxiozyma pintolopesii; procedure, shortened: as §2
[31] = system: Wickerhamomyces anomalus; test: Antimicrobial activity against Candida pelliculosa by broth microdilution method; details: Hansenula anomala; procedure, shortened: as §2
[32] = system: Magnusiomyces capitatus; test: Antimicrobial activity against Dipodascus capitatus by broth microdilution method
[33] = system: Fusarium proliferatum; test: Antimicrobial activity against Fusarium proliferatum by broth microdilution method; procedure, shortened: as §4
[34] = system: Candida parapsilosis; test: Antimicrobial activity against Candida parapsilosis by broth microdilution method; details: Lodderomyces parapsilosis; procedure, shortened: as §2
[35] = system: Aspergillus terreus; test: Antimicrobial activity against Aspergillus terreus by broth microdilution method; procedure, shortened: as §4
[36] = system: Neurospora sitophila; test: Antimicrobial activity against Chrysonilia sitophila by broth microdilution method; procedure, shortened: as §4
[37] = system: Candida orthopsilosis; test: Antimicrobial activity against Candida orthopsilosis by broth microdilution method; details: Lodderomyces orthopsilosis; procedure, shortened: as §2
[38] = system: Rhizopus arrhizus; test: Antimicrobial activity against Rhizopus oryzae by broth microdilution method; procedure, shortened: as §1
[39] = system: Fennellia nivea; test: Antimicrobial activity against Aspergillus niveus by broth microdilution method; procedure, shortened: as §4
[40] = system: Aspergillus; test: Antimicrobial activity against Aspergillus spp. by broth microdilution method; procedure, shortened: as §4
[41] = system: Cladophialophora bantiana; test: Antimicrobial activity against Cladophialophora bantiana by broth microdilution method; procedure, shortened: as §4

## C[C@@H]1[C@H](O)[C@@H](C)/C=C/C=C/C=C/C=C/C=C/C=C/C=C/[C@H](O[C@@H]2O[C@H](C)[C@@H](O)[C@H](N)[C@@H]2O)C[C@@H]2O[C@](O)(C[C@@H](O)C[C@@H](O)[C@H](O)CC[C@@H](O)C[C@@H](O)CC(=O)O[C@H]1C)C[C@H](O)[C@H]2C(=O)O [AMPHOTERICIN B]
[1]
  MIC50: 1 µg/mL (≈ 1.08 µM)
  MIC90: 2 µg/mL (≈ 2.16 µM)
[2]
  MIC50: 0.12 µg/mL (≈ 0.13 µM)
  MIC90: 1 µg/mL (≈ 1.08 µM)
[3]
  MIC50: 0.06 µg/mL (≈ 0.0649 µM)
  MIC90: 0.12 µg/mL (≈ 0.13 µM)
[4]
  MIC50: 8 µg/mL (≈ 8.66 µM)
  MIC90: > 16 µg/mL
[5]
  MIC50: 2 µg/mL (≈ 2.16 µM)
  MIC90: > 16 µg/mL
[6]
  MIC50: 0.03 µg/mL (≈ 0.0325 µM)
  MIC90: 0.5 µg/mL (≈ 0.541 µM)
[7]
  MIC50: 1 µg/mL (≈ 1.08 µM)
  MIC90: 2 µg/mL (≈ 2.16 µM)
[8]
  MIC50: 4 µg/mL (≈ 4.33 µM)
  MIC90: > 16 µg/mL
[9]
  MIC50: 0.5 µg/mL (≈ 0.541 µM)
  MIC90: > 16 µg/mL
[10]
  MIC50: 0.12 µg/mL (≈ 0.13 µM)
  MIC90: 1 µg/mL (≈ 1.08 µM)
[11]
  MIC50: 0.5 µg/mL (≈ 0.541 µM)
  MIC90: > 16 µg/mL
[12]
  MIC50: 0.12 µg/mL (≈ 0.13 µM)
  MIC90: 0.25 µg/mL (≈ 0.271 µM)
[13]
  MIC50: 0.12 µg/mL (≈ 0.13 µM)
  MIC90: 1 µg/mL (≈ 1.08 µM)
[14]
  MIC50: 0.5 µg/mL (≈ 0.541 µM)
  MIC90: 0.5 µg/mL (≈ 0.541 µM)
[15]
  MIC50: 0.25 µg/mL (≈ 0.271 µM)
  MIC90: 1 µg/mL (≈ 1.08 µM)
[16]
  MIC50: 0.5 µg/mL (≈ 0.541 µM)
  MIC90: > 16 µg/mL
[17]
  MIC50: 0.5 µg/mL (≈ 0.541 µM)
  MIC90: 8 µg/mL (≈ 8.66 µM)
[18]
  MIC50: > 16 µg/mL
  MIC90: > 16 µg/mL
[19]
  MIC50: 0.12 µg/mL (≈ 0.13 µM)
  MIC90: 1 µg/mL (≈ 1.08 µM)
[20]
  MIC50: 0.25 µg/mL (≈ 0.271 µM)
  MIC90: 1 µg/mL (≈ 1.08 µM)
[21]
  MIC50: 0.12 µg/mL (≈ 0.13 µM)
  MIC90: 0.25 µg/mL (≈ 0.271 µM)
[22]
  MIC50: 0.25 µg/mL (≈ 0.271 µM)
  MIC90: 0.5 µg/mL (≈ 0.541 µM)
[23]
  MIC50: 0.5 µg/mL (≈ 0.541 µM)
  MIC90: 0.5 µg/mL (≈ 0.541 µM)
[24]
  MIC50: 0.06 µg/mL (≈ 0.0649 µM)
  MIC90: 0.12 µg/mL (≈ 0.13 µM)
[25]
  MIC50: 0.25 µg/mL (≈ 0.271 µM)
  MIC90: 1 µg/mL (≈ 1.08 µM)
[26]
  MIC50: 0.25 µg/mL (≈ 0.271 µM)
  MIC90: 1 µg/mL (≈ 1.08 µM)
[27]
  MIC50: 0.5 µg/mL (≈ 0.541 µM)
  MIC90: > 16 µg/mL
[28]
  MIC50: 0.5 µg/mL (≈ 0.541 µM)
  MIC90: 8 µg/mL (≈ 8.66 µM)
[29]
  MIC50: 0.12 µg/mL (≈ 0.13 µM)
  MIC90: 0.25 µg/mL (≈ 0.271 µM)
[30]
  MIC50: 0.12 µg/mL (≈ 0.13 µM)
  MIC90: 1 µg/mL (≈ 1.08 µM)
[31]
  MIC50: 0.12 µg/mL (≈ 0.13 µM)
  MIC90: 1 µg/mL (≈ 1.08 µM)
[32]
  MIC50: 0.5 µg/mL (≈ 0.541 µM)
  MIC90: 0.5 µg/mL (≈ 0.541 µM)
[33]
  MIC50: 2 µg/mL (≈ 2.16 µM)
  MIC90: 4 µg/mL (≈ 4.33 µM)
[34]
  MIC50: 0.12 µg/mL (≈ 0.13 µM)
  MIC90: 0.25 µg/mL (≈ 0.271 µM)
[35]
  MIC50: 1 µg/mL (≈ 1.08 µM)
  MIC90: 4 µg/mL (≈ 4.33 µM)
[36]
  MIC50: 0.5 µg/mL (≈ 0.541 µM)
  MIC90: > 16 µg/mL
[37]
  MIC50: 0.12 µg/mL (≈ 0.13 µM)
  MIC90: 1 µg/mL (≈ 1.08 µM)
[38]
  MIC50: 0.5 µg/mL (≈ 0.541 µM)
  MIC90: 2 µg/mL (≈ 2.16 µM)
[39]
  MIC50: 0.5 µg/mL (≈ 0.541 µM)
  MIC90: > 16 µg/mL
[40]
  MIC50: 0.5 µg/mL (≈ 0.541 µM)
  MIC90: > 16 µg/mL
[41]
  MIC50: 0.25 µg/mL (≈ 0.271 µM)
  MIC90: 1 µg/mL (≈ 1.08 µM)
